Laboratory results from ChEMBL document CHEMBL1125914, “Activity of acyclic 6-(phenylselenenyl)pyrimidine nucleosides against human immunodeficiency viruses in primary lymphocytes” (J Med Chem, 1991).

Experiments:
[1] = The compound was tested for toxicity in Vero cells.; assay type: cell-based; settings: Chlorocebus sabaeus (African green monkey)
[2] = Antiviral activity against human peripheral blood mononuclear cells, infected with HIV-1(strain LAV).; assay type: functional
Summary of the method: (§1)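 Primary human PBM cells infected with virus and exposed to compound. Virus in cell supernatant was quantified on day 6 post-infection by reverse transcriptase assay using poly(rA)n-oligo(dT)12-18 template-primer on disrupted virions. EC50 derived from the concentration-response curve by the Chou–Talalay median-effect method.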

Vero [3] = experiment: Antiviral activity against Vero cells, infected with HSV-1.; assay type: functional, cell-based; settings: Chlorocebus sabaeus
Summary of the method: (§2)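 Plaque reduction assay in Vero cells infected with HSV-1 strain F. Median effective concentration taken from the concentration-response curve by the Chou–Talalay median-effect method.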

[4] = The compound was tested for toxicity in peripheral blood mononuclear cells; assay type: functional, Homo sapiens
[5] = Antiviral activity against human peripheral blood mononuclear cells, infected with HIV-2(strain ROD-2); assay type: functional
Summary of the method: (§3)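 Human PBM cells were infected with HIV-1 strain LAV or HIV-2 strain ROD-2. On day 6 after infection, virus in the cell supernatant was quantitated by reverse transcriptase assay using poly(rA)n-oligo(dT)12-18 as template-primer. EC50 was derived from the concentration-response curve by the Chou–Talalay median-effect method.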

Nucleic Acid = experiment: Inhibitory activity against DNA polymerase-alpha derived from peripheral blood mononuclear cells; design: species or system Homo sapiens
Summary of the method: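 Selectivity counter-screen against DNA polymerase α purified from human PBM cells. Median inhibitory concentration derived from the concentration-response curve by the Chou–Talalay median-effect method.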

[6] = The compound was tested for toxicity in Vero cells; assay type: cell-based; settings: Chlorocebus sabaeus (African green monkey)
Vero [7] = experiment: Antiviral activity against Vero cells, infected with HSV-1; assay type: functional, cell-based; settings: Chlorocebus sabaeus; summary of the method: as §2
[8] = Antiviral activity against human peripheral blood mononuclear cells, infected with HIV-1(strain LAV); assay type: functional; summary of the method: as §3
[9] = The compound was tested for toxicity in peripheral blood mononuclear cells.; assay type: functional, Homo sapiens
[10] = biological target: T1, Human immunodeficiency virus type 1 reverse transcriptase (Human immunodeficiency virus 1, UniProt Q72547); experiment: Inhibition of HIV-1 reverse transcriptase.
[11] = Antiviral activity against human peripheral blood mononuclear cells, infected with HIV-2(strain ROD-2).; assay type: functional; summary of the method: as §1
[12] = biological target: T1, Human immunodeficiency virus type 1 reverse transcriptase; experiment: Inhibition of HIV-1 reverse transcriptase recombinant p66

| EC50 [2] [µM] | IC50 [10] [µM] | EC50 [11] [µM] | Structure (SMILES) | IC50 [1] [µM] | EC50 (Vero [3]) [µM] | IC50 [4] [µM] | EC50 [5] [µM] | IC50 (Nucleic Acid) [µM] | IC50 [6] [µM] | EC50 (Vero [7]) [µM] | EC50 [8] [µM] | IC50 [9] [µM] | IC50 [12] [µM] |
| --- | --- | --- | --- | --- | --- | --- | --- | --- | --- | --- | --- | --- | --- |
| > 100 | – | – | O=c1[nH]c(=O)n(COCCO)cc1Cl | > 100 | > 100 | – | – | – | – | – | – | – | – |
| > 100 | – | – | Cc1cn(COCCO)c(=O)[nH]c1=O | > 100 | > 100 | – | – | – | – | – | – | > 100 | – |
| > 100 | – | – | O=c1[nH]c(=O)n(COCCO)cc1F | > 100 | > 100 | – | – | – | – | – | – | 67 | – |
| > 100 | – | – | O=c1[nH]c(=O)n(COCCO)cc1Br | > 100 | > 100 | – | – | – | – | – | – | 100 | – |
| > 100 | – | – | Cc1cn(COCCO)c(=S)[nH]c1=O | > 100 | > 100 | – | – | – | – | – | – | > 100 | – |
| 5.3 | 17.5 | > 100 | Cc1c(Sc2ccccc2)n(COCCO)c(=O)[nH]c1=O [HEPT] | > 100 | > 100 | – | – | > 100 | – | – | – | > 100 | – |

More lines, now with the values behind:

| Structure (SMILES) | EC50 [2] [µM] | IC50 [10] [µM] | EC50 [11] [µM] | IC50 [1] [µM] | EC50 (Vero [3]) [µM] | IC50 [4] [µM] | EC50 [5] [µM] | IC50 (Nucleic Acid) [µM] | IC50 [6] [µM] | EC50 (Vero [7]) [µM] | EC50 [8] [µM] | IC50 [9] [µM] | IC50 [12] [µM] |
| --- | --- | --- | --- | --- | --- | --- | --- | --- | --- | --- | --- | --- | --- |
| O=c1[nH]c(=O)n(COCCO)c([Se]c2ccccc2)c1Cl | – | – | – | – | – | > 100 | 7.9 | > 100 | 7.5 | > 100 | 3.1 | – | – |
| Cc1c([Se]c2ccccc2)n(COCCO)c(=O)[nH]c1=O | – | – | – | – | – | > 200 | 25.6 | > 100 | > 100 | > 100 | 0.96 | – | – |
| Cc1c([Se]c2ccccc2)n(COCCO)c(=S)[nH]c1=O | – | – | – | – | – | > 100 | 5.8 | > 100 | 60.7 | > 100 | 2.8 | – | – |
| O=c1ccn(COCCO)c(=O)[nH]1 | – | – | – | – | – | > 100 | – | – | > 100 | > 100 | > 100 | – | – |
| O=c1cc([Se]c2ccccc2)n(COCCO)c(=O)[nH]1 | – | – | – | – | – | > 100 | 9.6 | > 100 | > 100 | > 200 | 13 | – | – |
| O=c1[nH]c(=O)n(COCCO)c([Se]c2ccccc2)c1F | – | – | – | – | – | > 100 | 9.1 | > 100 | 25.7 | > 100 | 2 | – | – |
| O=c1[nH]c(=O)n(COCCO)c([Se]c2ccccc2)c1Br | – | – | – | – | – | > 100 | 2 | > 100 | 8.2 | > 100 | 3.7 | – | – |
| Cc1cn([C@H]2C[C@H](N=[N+]=[N-])[C@@H](CO)O2)c(=O)[nH]c1=O [ZIDOVUDINE] | – | – | – | – | – | > 100 | < 0.002 | > 100 | 26 | > 100 | 0.004 | – | < 0.1 |
